Laboratory results: ChEMBL document CHEMBL3352213, “Development of dual targeting inhibitors against aggregations of amyloid-β and tau protein” (Eur J Med Chem, 2014)

Experiments:
[1] = molecular target: T1, Microtubule-associated protein tau (Homo sapiens, UniProt P10636); test: Inhibition of His-tagged human brain tau 3R MBD aggregation after 16 hrs by thioflavin T fluorescence method
[2] = molecular target: T2, Amyloid-beta precursor protein (Homo sapiens, UniProt P05067); test: Inhibition of amyloid beta (1-42) aggregation (unknown origin) at 10 uM after 24 hrs by thioflavin T fluorescence method
[3] = molecular target: T2, Amyloid-beta precursor protein; test: Inhibition of amyloid beta (1-42) aggregation (unknown origin) after 24 hrs by thioflavin T fluorescence method
[4] = molecular target: T1, Microtubule-associated protein tau; test: Inhibition of His-tagged human brain tau 3R MBD aggregation at 10 uM after 16 hrs by thioflavin T fluorescence method
Procedure, shortened: (§1)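 His-tagged 3R MBD tau expressed in E. coli BL21(DE3), purified by Ni-chelate chromatography, dialysed against ammonium acetate and freeze-dried. Tau 10 μM plus heparin 10 μM in 50 mM Tris–HCl pH 7.6 with compound (0.1–10 μM, DMSO), incubated 37 °C 16 h in the dark. Background fluorescence read first, then 10 μM ThT added; ThT fluorescence at ex 440/em 486 nm.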

[5] = molecular target: T2, Amyloid-beta precursor protein; test: Inhibition of amyloid beta (1-42) aggregation (unknown origin) at 1 uM after 24 hrs by thioflavin T fluorescence method
[6] = molecular target: T1, Microtubule-associated protein tau; test: Inhibition of His-tagged human brain tau 3R MBD aggregation at 1 uM after 16 hrs by thioflavin T fluorescence method; procedure, shortened: as §1

T1 sequence (P10636 whole entry): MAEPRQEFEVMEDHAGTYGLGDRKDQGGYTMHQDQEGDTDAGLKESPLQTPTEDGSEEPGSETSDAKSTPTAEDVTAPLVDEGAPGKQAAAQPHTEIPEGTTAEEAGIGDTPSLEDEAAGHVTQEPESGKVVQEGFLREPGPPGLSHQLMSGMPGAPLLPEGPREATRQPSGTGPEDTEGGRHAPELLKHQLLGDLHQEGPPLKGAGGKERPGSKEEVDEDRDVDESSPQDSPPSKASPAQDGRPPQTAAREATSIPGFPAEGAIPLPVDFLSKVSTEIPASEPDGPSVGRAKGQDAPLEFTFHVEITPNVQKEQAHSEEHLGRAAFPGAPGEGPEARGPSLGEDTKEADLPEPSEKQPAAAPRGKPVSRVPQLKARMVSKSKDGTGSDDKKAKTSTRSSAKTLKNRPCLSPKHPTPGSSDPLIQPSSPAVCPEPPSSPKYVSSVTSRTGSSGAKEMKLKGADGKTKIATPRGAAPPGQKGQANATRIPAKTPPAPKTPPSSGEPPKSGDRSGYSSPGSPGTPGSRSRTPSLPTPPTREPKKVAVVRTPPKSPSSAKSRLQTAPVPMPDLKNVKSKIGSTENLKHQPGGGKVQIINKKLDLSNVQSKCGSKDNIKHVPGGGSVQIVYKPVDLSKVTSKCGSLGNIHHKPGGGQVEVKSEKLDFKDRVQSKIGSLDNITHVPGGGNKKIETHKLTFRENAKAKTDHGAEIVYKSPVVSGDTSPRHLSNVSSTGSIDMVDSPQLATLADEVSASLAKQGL
T2 sequence (P05067 whole entry): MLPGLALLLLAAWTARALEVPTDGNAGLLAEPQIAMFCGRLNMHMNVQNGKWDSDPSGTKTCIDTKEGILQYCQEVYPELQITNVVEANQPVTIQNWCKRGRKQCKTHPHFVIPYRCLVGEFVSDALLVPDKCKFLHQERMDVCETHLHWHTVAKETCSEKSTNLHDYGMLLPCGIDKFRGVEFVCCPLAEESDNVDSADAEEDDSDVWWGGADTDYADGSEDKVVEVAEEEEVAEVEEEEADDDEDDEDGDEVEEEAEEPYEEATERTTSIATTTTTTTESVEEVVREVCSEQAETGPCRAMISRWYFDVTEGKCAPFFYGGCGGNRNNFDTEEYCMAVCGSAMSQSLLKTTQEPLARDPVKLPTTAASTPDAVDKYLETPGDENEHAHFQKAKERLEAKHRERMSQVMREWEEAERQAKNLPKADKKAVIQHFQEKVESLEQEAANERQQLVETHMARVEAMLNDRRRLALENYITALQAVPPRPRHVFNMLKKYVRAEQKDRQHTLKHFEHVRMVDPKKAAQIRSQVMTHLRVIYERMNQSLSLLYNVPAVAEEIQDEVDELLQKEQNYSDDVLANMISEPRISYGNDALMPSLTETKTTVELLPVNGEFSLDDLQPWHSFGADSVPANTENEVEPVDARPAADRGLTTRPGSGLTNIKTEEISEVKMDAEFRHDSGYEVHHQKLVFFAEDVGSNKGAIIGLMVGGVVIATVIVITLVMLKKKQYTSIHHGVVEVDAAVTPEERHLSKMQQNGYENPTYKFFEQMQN

Structure (SMILES)	IC50 [1] [µM]	inhibition [2] [%]	IC50 [3] [µM]	inhibition [4] [%]	inhibition [5] [%]	inhibition [6] [%]
O=Cc1ccc(-c2ccc(-c3ccc4[nH]ccc4c3)s2)s1	1.6	46	> 10			
N#CC(C#N)=Cc1ccc(-c2ccc(-c3ccc(N(c4ccccc4)c4ccccc4)cc3)s2)s1	> 10	43	> 10	14		
COc1ccc(-c2ccc(-c3ccc(C=C(C#N)C#N)s3)s2)cc1	> 10		< 1	28	78	
N#C/C(=C\c1ccc(-c2ccc(-c3ccc(N(c4ccccc4)c4ccccc4)cc3)s2)s1)C(=O)O	1.7		< 0.41		82	
N#CC(C#N)=Cc1ccc(-c2ccc(-c3ccc(N(c4ccccc4)c4ccccc4)cc3)c3nsnc23)s1	> 10	30	> 10	15		
N#C/C(=C\c1ccc(-c2ccc(-c3ccc(N(c4ccccc4)c4ccccc4)cc3)s2)s1)C(N)=O	> 10		1.5	29		
CN(C)c1ccc2nc3ccc(=[N+](C)C)cc-3sc2c1 [METHYLENE BLUE CATION]			0.55			
COc1ccc(-c2cc3c(s2)c2sc(-c4ccc(C=O)s4)cc2n3C(C)(C)C)cc1	0.29		0.38		61	74
O=c1c(O)c(-c2ccc(O)c(O)c2)oc2c(O)c(O)cc(O)c12 [GOSSYPETIN]	< 3		< 3			
CN(C)c1ccc2nc3ccc(N)cc3[s+]c2c1	< 3		< 3			
CC(C)(C)n1c2cc(-c3ccc(N(c4ccccc4)c4ccccc4)cc3)sc2c2sc(-c3ccc(C=O)s3)cc21	> 10	36	> 10	15		
O=Cc1ccc(-c2ccc(-c3ccc(N(c4ccccc4)c4ccccc4)cc3)c3nsnc23)s1	> 10	44	> 10	11		
N#C/C(=C\c1ccc(-c2ccc(-c3ccc(N(c4ccccc4)c4ccccc4)cc3)c3nsnc23)s1)C(N)=O	> 10	46	> 10	24		
CC(C)(C)n1c2cc(-c3ccc(N(c4ccccc4)c4ccccc4)cc3)sc2c2sc(-c3ccc(C=C(C#N)C#N)s3)cc21	> 10	16	> 10	18		
CN1C(=O)C(=Cc2ccc(-c3ccc(-c4ccc(N(c5ccccc5)c5ccccc5)cc4)s3)s2)C(=O)N(C)C1=O	> 10	18	> 10	7		
O=C1NC(=O)C(=Cc2ccc(-c3ccc(-c4ccc(N(c5ccccc5)c5ccccc5)cc4)s3)s2)C(=O)N1	> 10	0	> 10	12		
O=Cc1ccc(-c2ccc(-c3ccc(N(c4ccccc4)c4ccccc4)cc3)s2)s1	> 10		7.1	12		
CC(C)(C)n1c2cc(-c3ccc(N(c4ccccc4)c4ccccc4)cc3)sc2c2sc(-c3ccc(/C=C(\C#N)C(N)=O)s3)cc21	> 10	36	> 10	33		
COc1ccc(-c2ccc(-c3ccc(C=O)s3)s2)cc1	> 10	0	> 10	18		
CNc1ccc2nc3ccc(N(C)C)cc3[s+]c2c1	< 3		< 3			
COc1ccc(-c2cc3c(s2)c2sc(-c4ccc(/C=C(\C#N)C(N)=O)s4)cc2n3C(C)(C)C)cc1	0.3		0.55			
COc1ccc(-c2cc3c(s2)c2sc(-c4ccc(C=C(C#N)C#N)s4)cc2n3C(C)(C)C)cc1	> 10	18	> 10	27		
